Data set [1] concerns Mus musculus. Briefly: Protective index is defined as ND50 (i.p.) divided by MES ED50(i.p.). It is filed as functional. The essentials:
(§1)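 Ratio of ND50 from the wire traction test to MES ED50, both measured by the same route (ip or oral) in the same animals. Quantal dose-response data for each were evaluated by Litchfield-Wilcoxon.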

Data set [2] deals with Mus musculus. The experiment in a line: Dose of compound causing a neurological deficit in 50% of mice after ip administration; 25-30. It is filed as functional. An outline of the steps: (§2)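 Traction test in male Hilltop ICR-derived mice (19-30 g, groups of 8-10) just before electroshock, 15 min after ip or 30 min after oral dosing. Mice placed on a 16-gauge, 65-cm copper wire 40 cm above the table; deficit scored as failure to stay on for 10 s. ND50 with 95% limits by Litchfield-Wilcoxon.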

Data set [3] has as its system Mus musculus. Briefly: Compound was evaluated for anticonvulsant activity by maximal electroshock assay(MES) in mice after ip administration; 13-19. In kind it is functional. The essentials:
(§3)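 Male Hilltop ICR-derived mice (19-30 g), groups of 8-10, dosed ip with compound or aqueous vehicle. After 15 min pretreatment, a transcorneal 60-Hz, 50 mA shock was given for 0.2 s. Just before the shock, each mouse was tested on a horizontal wire (10 s). Quantal data were analysed by Litchfield-Wilcoxon to give ED50 with 95% confidence limits.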
(In general: In the maximal electroshock model the usual endpoint is tonic extension of the hind limbs.)

For data set [4], the system named is Mus musculus. The experiment in a line: Dose of compound causing a neurological deficit in 50% of mice after ip administration; 19-38. It is filed as functional. An outline of the steps: as §2
In data set [5] the test system is Mus musculus. The experiment in a line: Compound was evaluated for anticonvulsant activity by maximal electroshock assay(MES) in mice after ip administration; 8-16. It is filed as functional. An outline of the steps: as §3
The test system of data set [6] is Mus musculus. Briefly: Protective index defined as ND50 (p.o.) divided by MES ED50(op). It is filed as functional. The essentials:
as §1

Data set [7] relates to Mus musculus. The experiment in a line: Compound was evaluated for anticonvulsant activity by maximal electroshock assay(MES) in mice after po administration; 55-103. It is filed as functional. The essentials: (§4)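 Male Hilltop ICR-derived mice (19-30 g), groups of 8-10, given compound or aqueous vehicle orally. The transcorneal 60-Hz shock (50 mA, 0.2 s) followed a 30 min pretreatment and a wire-hang neurological check (10 s). ED50 and 95% confidence limits were obtained from quantal data by the Litchfield-Wilcoxon method.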

The test system of data set [8] is Mus musculus. Briefly: Dose causing a neurological deficit in 50% of mice following p.o. administration. It is filed as functional. An outline of the steps: as §2
The subject of data set [9] is Mus musculus. The experiment in a line: Dose causing a neurological deficit in 50% of mice after ip administration. It is filed as functional. The essentials: as §2
Data set [10] concerns Mus musculus. The experiment in a line: Compound was evaluated for anticonvulsant activity by maximal electroshock assay(MES) in mice after ip administration; 20-28. In kind it is functional. An outline of the steps: as §3
The nature of data set [11]: Lethal dose was measured in mice after ip administration. It is filed as toxicity, organism-based. Particulars: mouse, in vivo. The essentials: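 Male Simonsen ICR-derived mice (16-24 g), groups of three, given compound ip in increasing doses within a behavioral screen. Deaths counted on day 5, and LD50 estimated from 5-day survival. Quantal data analysed by the Litchfield-Wilcoxon method.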

Data set [12] deals with Rattus norvegicus. Briefly: Compound was evaluated for anticonvulsant activity by maximal electroshock assay(MES) in rat after ip administration; 1.2-6.2. In kind it is functional.
For data set [13], the system named is Mus musculus. The experiment in a line: Compound was evaluated for anticonvulsant activity by maximal electroshock assay(MES) in mice after po administration; 29-53. It is filed as functional. The essentials: as §4
Data set [14] has as its system Mus musculus. Briefly: Compound was evaluated for anticonvulsant activity by maximal electroshock assay(MES) in mice after ip administration; 12-15. In kind it is functional. The essentials: as §3
The test system of data set [15] is Rattus norvegicus. The experiment in a line: Dose of compound causing a neurological deficit in 50% of rat after ip administration; 35-83. In kind it is functional. The essentials: (§5)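 Rats (Simonsen Sprague-Dawley-derived, 80-110 g, groups of 8-10) placed on a suspended 16-gauge, 65-cm copper wire just before electroshock. Deficit scored as inability to remain for 8 s. Pretreatment was 15 min ip or 30 min oral. Quantal data analysed by Litchfield-Wilcoxon to give ND50 with 95% limits.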

Data set [16] concerns Mus musculus. The experiment in a line: Dose of compound causing a neurological deficit in 50% of mice after ip administration; 61-69. It is filed as functional. An outline of the steps:
as §2

The subject of data set [17] is Mus musculus. The experiment in a line: Compound was evaluated for anticonvulsant activity by maximal electroshock assay(MES) in mice after ip administration; 13-43. In kind it is functional. The essentials: as §3
For data set [18], the system named is Mus musculus. Briefly: Compound was evaluated for anticonvulsant activity by maximal electroshock assay(MES) in mice after po administration; 69-90. In kind it is functional. An outline of the steps: as §4
Data set [19] concerns Mus musculus. The experiment in a line: Compound was evaluated for anticonvulsant activity by maximal electroshock assay(MES) in mice after po administration; 41-77. In kind it is functional. An outline of the steps: as §4
In data set [20] the test system is Mus musculus. The experiment in a line: Dose of compound causing a neurological deficit in 50% of mice after ip administration; 16-49. It is filed as functional. The essentials:
as §2

The subject of data set [21] is Mus musculus. Briefly: Dose of compound causing a neurological deficit in 50% of mice after ip administration; 45-89. It is filed as functional. An outline of the steps:
as §2

Data set [22] relates to Mus musculus. The experiment in a line: Compound was evaluated for anticonvulsant activity by maximal electroshock assay(MES) in mice after ip administration; 8-17. In kind it is functional. The essentials:
as §3

Data set [23] deals with Mus musculus. The experiment in a line: Compound was evaluated for anticonvulsant activity by maximal electroshock assay(MES) in mice after ip administration; 8-13. It is filed as functional. The essentials:
as §3

Data set [24] relates to Mus musculus. The experiment in a line: Dose of compound causing a neurological deficit in 50% of mice after ip administration; 16 to > 100. It is filed as functional. The essentials:
as §2

The test system of data set [25] is Rattus norvegicus. The experiment in a line: Dose of compound causing a neurological deficit in 50% of rat after ip administration. In kind it is functional. The essentials: as §5
Data set [26] has as its system Mus musculus. Briefly: Compound was evaluated for anticonvulsant activity by maximal electroshock assay(MES) in mice after ip administration; 14-23. It is filed as functional. The essentials:
as §3

Data set [27] deals with Mus musculus. The experiment in a line: Dose of compound causing a neurological deficit in 50% of mice after ip administration; 79-125. In kind it is functional. An outline of the steps: as §2
In data set [28] the test system is Rattus norvegicus. The experiment in a line: Dose of compound causing a neurological deficit in 50% of rat after po administration. In kind it is functional. The essentials: as §5
In data set [29] the test system is Rattus norvegicus. Briefly: Compound was evaluated for anticonvulsant activity by maximal electroshock assay(MES) in rat after ip administration; 8-23. It is filed as functional. An outline of the steps:
(§6)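 Male Simonsen Sprague-Dawley-derived rats, 80-110 g, groups of 8-10, dosed with compound or aqueous vehicle; pretreatment 15 min after ip or 30 min after oral dosing. Transcorneal electroshock, 150 mA, 60 Hz, 0.2 s, given after the wire test. ED50 with 95% confidence limits from quantal data by Litchfield-Wilcoxon.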

Data set [30] relates to Rattus norvegicus. Briefly: Compound was evaluated for anticonvulsant activity by maximal electroshock assay(MES) in rat after po administration; 34-83. It is filed as functional. An outline of the steps:
as §6

What is called ED50 is the dose that gives a 50% effect, or the effect in half of the subjects. A low value points to an effect at a small dose. Consider `CCCCOC(Cn1ccnc1)c1cccc2ccccc12` (centres undefined), for which the PI in data set [1] was determined as 1.7. The ND50 in data set [2] turned out to be 27 mg/kg. This compound also gave an ED50 in data set [3] of 16 mg/kg.

The compound `CCOC(Cn1ccnc1)c1ccc2ccccc2c1` (centres undefined) displayed an ND50 in [4] of 27 mg/kg. In [5], this compound had an ED50 of 11 mg/kg. In addition, in data set [1], the PI amounted to 2.5.

For orientation: LD50 means the dose expected to kill half of the subjects tested. In the case of `Cc1ccc2cc(C(=O)Cn3ccnc3)ccc2c1.Cl`, the values for the PI in [6] and in data set [1] were greater than 2 and greater than 4.3, respectively. Besides, the ED50 in data set [7] was found to be 76 mg/kg; in data set [10] it was 24 mg/kg. The results for the ND50 in [8] and in data set [9] were greater than 150 mg/kg and greater than 100 mg/kg, respectively. Further, in data set [11], the LD50 is greater than 100 mg/kg.

Take `Br.CCc1ccc2cccc(C(=O)Cn3ccnc3)c2c1`: the ED50 amounted to 3.1 mg/kg in data set [12], 40 mg/kg in data set [13] and 13 mg/kg in data set [14]. In addition, the PI in data set [6] is listed as greater than 2.5. The ND50 is greater than 100 mg/kg in data set [8], 53 mg/kg in data set [15] and 65 mg/kg in [16].

For the compound `Cc1cc2ccc(C(=O)Cn3ccnc3)cc2cc1C.Cl`, the PI is greater than 1.3 in [6] and greater than 4 in [1]. Besides, the ND50 in [8] and in data set [9] was greater than 100 mg/kg each time. In addition, the figures for the ED50 in data set [17] and in data set [18] were 25 mg/kg and 78 mg/kg, respectively.

On to `Cl.c1ccc2cc(C3(Cn4ccnc4)OCCCO3)ccc2c1`, for which the PI is greater than 1.7 in [6] and 1.8 in data set [1]. In data set [19], the ED50 stood at 57 mg/kg. The results for the ND50 in data set [8] and in [20] were greater than 100 mg/kg and 30 mg/kg, respectively.

Regarding `Cl.OC(CCn1ccnc1)c1ccc2ccccc2c1` (centres undefined), the PI in data set [1] worked out at 4.9. The same compound showed an ND50 in data set [21] of 64 mg/kg. Further, the ED50 in [22] was 13 mg/kg.

In data set [23], `COC(CCn1ccnc1)c1ccc2ccccc2c1.O=S(=O)(O)O` (centres undefined) yielded an ED50 of 11 mg/kg. Besides, the PI in data set [1] turned out to be 3.5. In addition, the ND50 in data set [24] is greater than 39 mg/kg.

Turning to `Cl.O=C(OC(Cn1ccnc1)c1ccc2ccccc2c1)c1ccccc1` (centres undefined), the PI in data set [1] worked out at 5.2. For the same compound, the figures for the ND50 in data set [25], in data set [27] and in data set [28] were greater than 100 mg/kg, 99 mg/kg and greater than 100 mg/kg, respectively. For the same compound, the figures for the ED50 in data set [26], in data set [29] and in data set [30] were 19 mg/kg, 14 mg/kg and 53 mg/kg, respectively.
